What was measured:
[1] = biological target: Albumin (Bos taurus, UniProt P02769); assay: Binding affinity to bovine serum albumin assessed as quenching constant by fluorescence spectroscopic method; conditions: cattle
[2] = tested on: Calf thymus DNA; assay: Binding affinity to calf thymus DNA assessed as DNA intercalation by measuring change in melting temperature at 10 uM by thermal denaturation assay; assay type: nucleic-acid assay; conditions: Bos taurus
[3] = tested on: HEK293; assay: Cytotoxicity against human HEK293 cells assessed as reduction in cell viability at 0.00000001 M incubated for 48 hrs by MTT colorimetric assay relative to control; assay type: toxicity, cell-based; conditions: hek293, 48 h, 0.01 µM, dose 10 nM
[4] = tested on: SK-MEL-2; assay: Antiproliferative activity against human SK-MEL-2 cells assessed as cell growth at 0.00000001 M incubated for 48 hrs by SRB assay relative to control; assay type: functional; conditions: dose 10 nM, read-out: Activity
[5] = tested on: T47D; assay: Antiproliferative activity against human T47D cells assessed as cell growth inhibition by measuring lethal concentration incubated for 48 hrs by sulforhodamine B assay; assay type: functional; conditions: read-out: LC50 (the source's name)
Method in brief: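 NCI-60 five-dose screen (10^-4 to 10^-8 M, 10-fold dilutions; DMSO stocks). Cells in RPMI 1640 with 5% FBS and 2 mM L-glutamine, preincubated 24 h, then exposed 48 h at 37 °C, 5% CO2. Fixed with cold TCA, stained with 0.4% SRB, absorbance read at 515 nm. Time-zero plates used as reference. LC50 taken from [(Ti-Tz)/Tz]×100 […].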

[6] = tested on: HL-60; assay: Antiproliferative activity against human HL-60 cells assessed as cell growth at 0.00000001 M incubated for 48 hrs by SRB assay relative to control; assay type: functional; conditions: dose 10 nM, read-out: Activity
Method in brief: (§1)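 NCI-60 five-dose screen (10^-4 to 10^-8 M). Cells grown in RPMI 1640 with 5% FBS and 2 mM L-glutamine, plated at 5,000-40,000 cells/well and preincubated 24 h. Drug given from DMSO stock, then 48 h at 37 °C, 5% CO2. For adherent lines, cells fixed with cold TCA, SRB-stained and read at 515 nm. Percent growth taken against time-zero and untreated control.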

[7] = tested on: NCI-H460; assay: Antiproliferative activity against human NCI-H460 cells assessed as cell growth at 0.00000001 M incubated for 48 hrs by SRB assay relative to control; assay type: functional; conditions: dose 10 nM, read-out: Activity
[8] = tested on: HCC 2998; assay: Antiproliferative activity against human HCC 2998 cells assessed as cell growth at 0.00000001 M incubated for 48 hrs by SRB assay relative to control; assay type: functional; conditions: dose 10 nM, read-out: Activity; method in brief: as §1
[9] = tested on: SK-OV-3; assay: Antiproliferative activity against human SK-OV-3 cells assessed as cell growth inhibition by measuring lethal concentration incubated for 48 hrs by sulforhodamine B assay; assay type: functional; conditions: read-out: LC50 (the source's name)
[10] = tested on: HL-60; assay: Antiproliferative activity against human HL-60 cells assessed as cell growth inhibition by measuring lethal concentration incubated for 48 hrs by sulforhodamine B assay; assay type: functional; conditions: read-out: LC50 (the source's name)
[11] = tested on: PC-3; assay: Growth inhibition against human PC-3 cells assessed as total growth inhibitory concentration incubated for 48 hrs by sulforhodamine B assay; assay type: functional
[12] = tested on: TK-10; assay: Growth inhibition against human TK-10 cells assessed as total growth inhibitory concentration incubated for 48 hrs by sulforhodamine B assay; assay type: functional
[13] = tested on: SK-MEL-2; assay: Growth inhibition against human SK-MEL-2 cells assessed as total growth inhibitory concentration incubated for 48 hrs by sulforhodamine B assay; assay type: functional
[14] = tested on: Malme-3M; assay: Growth inhibition against human Malme-3M cells incubated for 48 hrs by sulforhodamine B assay; assay type: functional
[15] = tested on: COLO 205; assay: Growth inhibition against human COLO 205 cells incubated for 48 hrs by sulforhodamine B assay; assay type: functional
[16] = tested on: UACC-62; assay: Antiproliferative activity against human UACC-62 cells assessed as cell growth at 0.0000001 M incubated for 48 hrs by SRB assay relative to control; assay type: functional; conditions: dose 100 nM, read-out: Activity
[17] = tested on: OVCAR-3; assay: Antiproliferative activity against human OVCAR-3 cells assessed as cell growth at 0.0000001 M incubated for 48 hrs by SRB assay relative to control; assay type: functional; conditions: dose 100 nM, read-out: Activity
[18] = tested on: 786-0; assay: Antiproliferative activity against human 786-0 cells assessed as cell growth at 0.0000001 M incubated for 48 hrs by SRB assay relative to control; assay type: functional; conditions: dose 100 nM, read-out: Activity
Method in brief: (§2)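 NCI-60 five-dose screen over 10^-4–10^-8 M (10-fold dilutions). Cells grown in RPMI 1640 with 5% FBS and 2 mM L-glutamine, seeded at 5,000–40,000 cells/well and preincubated 24 h. Drug from DMSO stock, 48 h at 37 °C, 5% CO2. Adherent cells TCA-fixed and stained with 0.4% SRB; A515 read. Percent growth = (Ti−Tz)/(C−Tz)×100, or (Ti−Tz)/Tz×100 when Ti<Tz.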

[19] = tested on: PC-3; assay: Antiproliferative activity against human PC-3 cells assessed as cell growth at 0.0000001 M incubated for 48 hrs by SRB assay relative to control; assay type: functional; conditions: dose 100 nM, read-out: Activity
[20] = tested on: MDA-MB-231; assay: Antiproliferative activity against human MDA-MB-231 cells assessed as cell growth at 0.0000001 M incubated for 48 hrs by SRB assay relative to control; assay type: functional; conditions: dose 100 nM, read-out: Activity
[21] = tested on: HOP-62; assay: Antiproliferative activity against human HOP-62 cells assessed as cell growth at 0.000001 M incubated for 48 hrs by SRB assay relative to control; assay type: functional; conditions: read-out: Activity; method in brief: as §1
[22] = tested on: NCI/ADR-RES; assay: Antiproliferative activity against human NCI/ADR-RES cells assessed as cell growth at 0.000001 M incubated for 48 hrs by SRB assay relative to control; assay type: functional; conditions: read-out: Activity
[23] = tested on: A498; assay: Antiproliferative activity against human A498 cells assessed as cell growth at 0.000001 M incubated for 48 hrs by SRB assay relative to control; assay type: functional; conditions: read-out: Activity; method in brief: as §2
[24] = tested on: TK-10; assay: Antiproliferative activity against human TK-10 cells assessed as cell growth at 0.000001 M incubated for 48 hrs by SRB assay relative to control; assay type: functional; conditions: read-out: Activity
[25] = tested on: MDA-MB-231; assay: Antiproliferative activity against human MDA-MB-231 cells assessed as cell growth at 0.000001 M incubated for 48 hrs by SRB assay relative to control; assay type: functional; conditions: read-out: Activity
[26] = tested on: MDA-MB-468; assay: Antiproliferative activity against human MDA-MB-468 cells assessed as cell growth at 0.000001 M incubated for 48 hrs by SRB assay relative to control; assay type: functional; conditions: read-out: Activity
[27] = tested on: SR; assay: Antiproliferative activity against human SR cells assessed as cell growth at 0.00001 M incubated for 48 hrs by SRB assay relative to control; assay type: functional; conditions: read-out: Activity
[28] = tested on: MDA-MB-435; assay: Antiproliferative activity against human MDA-MB-435 cells assessed as cell growth at 0.00001 M incubated for 48 hrs by SRB assay relative to control; assay type: functional; conditions: read-out: Activity
[29] = tested on: A549; assay: Antiproliferative activity against human A549 cells assessed as cell growth at 0.0001 M incubated for 48 hrs by SRB assay relative to control; assay type: functional; conditions: read-out: Activity; method in brief: as §2
[30] = tested on: NCI-H226; assay: Antiproliferative activity against human NCI-H226 cells assessed as cell growth at 0.0001 M incubated for 48 hrs by SRB assay relative to control; assay type: functional; conditions: read-out: Activity
[31] = tested on: SK-OV-3; assay: Antiproliferative activity against human SK-OV-3 cells assessed as cell growth at 0.0001 M incubated for 48 hrs by SRB assay relative to control; assay type: functional; conditions: read-out: Activity
[32] = tested on: TK-10; assay: Antiproliferative activity against human TK-10 cells assessed as cell growth at 0.0001 M incubated for 48 hrs by SRB assay relative to control; assay type: functional; conditions: read-out: Activity

Sequence of Albumin (P02769 whole entry): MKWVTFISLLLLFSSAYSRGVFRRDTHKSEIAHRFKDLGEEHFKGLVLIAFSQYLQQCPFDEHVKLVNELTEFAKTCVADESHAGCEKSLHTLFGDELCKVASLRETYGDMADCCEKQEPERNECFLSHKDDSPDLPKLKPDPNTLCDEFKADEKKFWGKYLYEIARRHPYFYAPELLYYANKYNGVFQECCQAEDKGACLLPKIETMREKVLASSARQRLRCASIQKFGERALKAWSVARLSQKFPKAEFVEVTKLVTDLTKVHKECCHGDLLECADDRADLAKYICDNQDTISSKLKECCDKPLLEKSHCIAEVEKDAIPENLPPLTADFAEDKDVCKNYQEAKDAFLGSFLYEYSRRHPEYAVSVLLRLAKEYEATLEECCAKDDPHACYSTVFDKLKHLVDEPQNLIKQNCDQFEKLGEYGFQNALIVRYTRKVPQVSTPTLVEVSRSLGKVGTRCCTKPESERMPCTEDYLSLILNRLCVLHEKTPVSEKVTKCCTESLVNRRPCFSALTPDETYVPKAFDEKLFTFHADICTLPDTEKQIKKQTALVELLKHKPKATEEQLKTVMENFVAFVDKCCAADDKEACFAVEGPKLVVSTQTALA

SMILES | Kq [1] | ΔTm [2] [°C] | Activity [3] [%] | growth at 0.01 µM [4] [%] | CC50 [5] [µM] | growth at 0.01 µM [6] [%] | growth at 0.01 µM [7] [%] | growth at 0.01 µM [8] [%] | CC50 [9] [µM] | CC50 [10] [µM] | TGI [11] [µM] | TGI [12] [µM] | TGI [13] [µM] | GI50 [14] [µM] | GI50 [15] [µM] | growth at 0.1 µM [16] [%] | growth at 0.1 µM [17] [%] | growth at 0.1 µM [18] [%] | growth at 0.1 µM [19] [%] | growth at 0.1 µM [20] [%] | other results
COc1ccc(-c2cn3ccnc3c(-c3ccc4ncn(C5CCCCC5)c4c3)n2)cc1 | 1.16 10^13/M/sec | 22 | 13.96 | 96 | > 100 | 97 | 104 | 97 | > 100 | > 100 | > 100 | 68.9 | > 100 | 43.1 | 2.22 | 90 | 99 | 93 | 98 | 101 | growth at 1 µM [21]: 52%; growth at 1 µM [22]: 38%; growth at 1 µM [23]: 44%; growth at 1 µM [24]: 84%; growth at 1 µM [25]: 81%; growth at 1 µM [26]: 47%; growth at 10 µM [27]: 9%; growth at 10 µM [28]: 6%; growth at 100 µM [29]: 16%; growth at 100 µM [30]: 39%; growth at 100 µM [31]: -2%; growth at 100 µM [32]: -3%
c1ccc(Cn2cnc3ccc(-c4nc(-c5ccc6c(c5)ncn6C5CCCCC5)cn5ccnc45)cc32)cc1 | 1.14 10^13/M/sec | 12 | 12.08 | 94 | > 100 | 104 | 103 | 94 | > 100 | > 100 | 7.55 | > 100 | 4.85 | 2.54 | 1.88 | 90 | 100 | 86 | 96 | 98 | growth at 1 µM [21]: 82%; growth at 1 µM [22]: 84%; growth at 1 µM [23]: 97%; growth at 1 µM [24]: 97%; growth at 1 µM [25]: 83%; growth at 1 µM [26]: 89%; growth at 10 µM [27]: 5%; growth at 10 µM [28]: -32%; growth at 100 µM [29]: -40%; growth at 100 µM [30]: 36%; growth at 100 µM [31]: 6%; growth at 100 µM [32]: 13%
